Data taken from ChEMBL document CHEMBL4261539, “18α-Glycyrrhetinic acid monoglucuronide as an anti-inflammatory agent through suppression of the NF-κB and MAPK signaling pathway” (Medchemcomm, 2017).
The source made the active and inactive calls. The calls are words filed in the database; no cut-off is given here.

Key:
RAW264.7 [1] = assay: Anti-inflammatory activity in mouse RAW264.7 cells assessed as inhibition of LPS-induced NO production at 40 uM preincubated for 2 hrs followed by LPS addition measured after 20 hrs by Griess assay relative to control; assay type: functional
Procedure, shortened: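 Macrophages (RAW264.7) are pretreated 2 h with compound at 40 μM, then held with or without LPS (1 μg mL–1) for 20 h. Released NO is measured with Griess reagent. Results are means ± SD (n = 3) from at least three independent experiments.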

RAW264.7 [2] = assay: Anti-inflammatory activity in mouse RAW264.7 cells assessed as inhibition of LPS-induced IL-6 production at 10 to 40 uM preincubated for 2 hrs followed by LPS addition measured after 20 hrs by ELISA; assay type: functional, cell-based
Procedure, shortened: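 RAW264.7 cells are pretreated 2 h with compound at 40 or 10 μM, then held with or without LPS (1 μg mL–1) for 20 h. Supernatant IL-6 is quantified by ELISA. Results are means ± SD (n = 3) of at least three independent experiments.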

[3] = Cytotoxicity against mouse RAW264.7 cells assessed as cell viability at 40 uM after 24 hrs by MTT assay relative to control; assay type: cell-based; conditions: read-out: Activity
Mus musculus [4] = assay: Anti-inflammatory activity in C57BL6 mouse model of CCl4-induced hepatic fibrosis assessed as reduction in inflammatory cell infiltration in hepatic tissue at 0.1 mg/kg, ig administered 2 times per week for 4 weeks by H and E staining based assay; assay type: functional, organism-based
Procedure, shortened: (§1)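 Male SPF C57BL6 mice (20 ± 2 g), acclimatized for at least one week under controlled temperature, humidity and light cycle. Hepatic fibrosis was induced with CCl4, with control and model groups run alongside. Liver tissue was H&E-stained and examined by light microscopy for inflammatory cell infiltration, hepatocyte degeneration and fibrosis.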

Mus musculus [5] = assay: Anti-inflammatory activity in C57BL6 mouse model of CCl4-induced hepatic fibrosis assessed as reduction in blue collagen fibers in hepatic tissue at 0.1 mg/kg, ig administered 2 times per week for 4 weeks by masson staining based assay; assay type: functional, organism-based
Procedure, shortened: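 Male SPF C57BL6 mice (20 ± 2 g), housed at 22 ± 2 °C and 50% humidity with a 12 h light/dark cycle, acclimatized for at least one week. CCl4-induced hepatic fibrosis model, groups compared with untreated control and CCl4 model groups. Liver sections were Masson-stained, and blue collagen fibers were scored by light microscopy.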

Mus musculus [6] = assay: Anti-inflammatory activity in C57BL6 mouse model of CCl4-induced hepatic fibrosis assessed as reduction in hepatic fibrosis at 0.1 mg/kg, ig administered 2 times per week for 4 weeks by H and E staining based assay; assay type: functional, organism-based; procedure, shortened: as §1
[7] = biological target: Transcription factor p65 (Mus musculus) (UniProt Q04207); assay: Inhibition of LPS-induced NF-kB p65 phosphorylation in mouse RAW264.7 cells at 10 to 30 uM after 30 mins by Western blot analysis; assay type: cell-based
Sequence of Transcription factor p65 (Mus musculus) (Q04207 whole entry): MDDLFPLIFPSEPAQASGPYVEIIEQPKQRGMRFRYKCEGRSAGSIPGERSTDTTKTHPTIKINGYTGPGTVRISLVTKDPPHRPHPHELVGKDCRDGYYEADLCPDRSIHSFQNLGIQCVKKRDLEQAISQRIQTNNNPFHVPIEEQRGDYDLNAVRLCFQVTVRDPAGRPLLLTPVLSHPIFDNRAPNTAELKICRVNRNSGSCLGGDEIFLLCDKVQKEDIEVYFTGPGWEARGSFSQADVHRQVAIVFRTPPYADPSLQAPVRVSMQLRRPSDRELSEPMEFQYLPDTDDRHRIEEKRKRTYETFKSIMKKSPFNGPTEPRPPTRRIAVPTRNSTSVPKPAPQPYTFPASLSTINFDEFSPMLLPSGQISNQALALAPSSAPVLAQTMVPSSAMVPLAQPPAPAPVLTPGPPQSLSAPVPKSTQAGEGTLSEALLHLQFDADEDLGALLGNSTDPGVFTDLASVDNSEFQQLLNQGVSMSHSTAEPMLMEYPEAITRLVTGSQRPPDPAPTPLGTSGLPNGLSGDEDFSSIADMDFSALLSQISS
Procedure, shortened: (§2)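 RAW264.7 cells are exposed to 10–30 μM test article plus LPS (1 μg mL–1) for 30 min. Total and phosphorylated proteins are probed by western blot: NF-κB p65 and IκB, with Bay 11-7082 (20 μM) as reference, and JNK, ERK1/2 and p38 MAPK. Results are means ± SD (n = 3) from at least three independent experiments.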

Mus musculus [8] = assay: Anti-inflammatory activity in C57BL6 mouse model of CCl4-induced hepatic fibrosis assessed as reduction in blue collagen fibers in hepatic tissue at 100 to 200 mg/kg, ig administered 2 times per week for 4 weeks by masson staining based assay; assay type: functional, organism-based
Procedure, shortened: (§3)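 Male SPF C57BL6 mice (20 ± 2 g) are acclimatized at least one week at 22 ± 2 °C, 50% humidity, 12 h light/dark, with free food and water. CCl4 induces hepatic fibrosis. Groups are control, model, colchicine 0.1 mg kg–1, and test article at 100 or 200 mg kg–1. Liver sections are scored by light microscopy after H&E and Masson staining.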

RAW264.7 [9] = assay: Anti-inflammatory activity in mouse RAW264.7 cells assessed as inhibition of LPS-induced iNOS protein expression measured after 20 hrs by Western blot analysis; assay type: functional, cell-based
Procedure, shortened: (§4)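 RAW264.7 cells are treated with graded concentrations of test article, then held with or without LPS (1 μg mL–1) for 20 h. iNOS and COX-2 protein are measured. The NF-κB inhibitor Bay 11-7082 (20 μM) serves as reference. Results are means ± SD (n = 3) of at least three independent experiments.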

RAW264.7 [10] = assay: Inhibition of LPS-induced ERK phosphorylation in mouse RAW264.7 cells after 30 mins by Western blot analysis; assay type: cell-based; procedure, shortened: as §2
[11] = Inhibition of LPS-induced IkBalpha phosphorylation in mouse RAW264.7 cells at 10 to 30 uM after 30 mins by Western blot analysis
Mus musculus [12] = assay: Anti-inflammatory activity in C57BL6 mouse model of CCl4-induced hepatic fibrosis assessed as reduction in inflammatory cell infiltration in hepatic tissue at 100 to 200 mg/kg, ig administered 2 times per week for 4 weeks by H and E staining based assay; assay type: functional, organism-based; procedure, shortened: as §3
Mus musculus [13] = assay: Anti-inflammatory activity in C57BL6 mouse model of CCl4-induced hepatic fibrosis assessed as reduction in hepatic fibrosis at 100 to 200 mg/kg, ig administered 2 times per week for 4 weeks by H and E staining based assay; assay type: functional, organism-based; procedure, shortened: as §3
RAW264.7 [14] = assay: Anti-inflammatory activity in mouse RAW264.7 cells assessed as inhibition of LPS-induced COX2 protein expression measured after 20 hrs by Western blot analysis; assay type: functional, cell-based; procedure, shortened: as §4
[15] = biological target: Transcription factor p65 (Mus musculus) (UniProt Q04207); assay: Inhibition of LPS-induced NF-kB p65 nuclear tanslocation in mouse RAW264.7 cells at 20 to 30 uM preincubated for 1 hr followed by LPS addition measured after 3 hrs by DAPI staining based immunofluorescence assay; assay type: cell-based
Procedure, shortened: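 For p65 nuclear translocation, RAW264.7 cells are pretreated 1 h with test article, then stimulated with LPS (1 μg mL–1) for 3 h before immunofluorescence imaging.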

SMILES	inhibition (RAW264.7 [1])	inhibition (RAW264.7 [2])	viability at 24 h, 40 µM [3]	other results
CC1(C)[C@@H](O[C@H]2O[C@H](C(=O)O)[C@@H](O)[C@H](O)[C@H]2O[C@@H]2O[C@H](C(=O)O)[C@@H](O)[C@H](O)[C@H]2O)CC[C@]2(C)[C@H]3C(=O)C=C4[C@H]5C[C@@](C)(C(=O)O)CC[C@]5(C)CC[C@@]4(C)[C@]3(C)CC[C@@H]12	Active	Active	> 96%	
COc1cc2c(c(OC)c1OC)-c1ccc(OC)c(=O)cc1[C@@H](NC(C)=O)CC2				Activity (Mus musculus [4]): Active; Activity (Mus musculus [5]): Active; Activity (Mus musculus [6]): Active
CC1(C)[C@@H](O[C@H]2O[C@H](C(=O)O)[C@@H](O)[C@H](O)[C@H]2O)CC[C@]2(C)[C@H]3C(=O)C=C4[C@@H]5C[C@@](C)(C(=O)O)CC[C@]5(C)CC[C@@]4(C)[C@]3(C)CC[C@@H]12	Active	Active	> 96%	
CC1(C)[C@@H](O)CC[C@]2(C)[C@H]3C(=O)C=C4[C@H]5C[C@@](C)(C(=O)O)CC[C@]5(C)CC[C@@]4(C)[C@]3(C)CC[C@@H]12 [18alpha-GLYCYRRHETINIC ACID]	Active	Active	> 96%	
CC1(C)[C@@H](O[C@H]2O[C@H](C(=O)O)[C@@H](O)[C@H](O)[C@H]2O[C@@H]2O[C@H](C(=O)O)[C@@H](O)[C@H](O)[C@H]2O)CC[C@]2(C)[C@H]3C(=O)C=C4[C@@H]5C[C@@](C)(C(=O)O)CC[C@]5(C)CC[C@@]4(C)[C@]3(C)CC[C@@H]12 [GLYCYRRHIZIN]	Active	Active	> 96%	
CC1(C)[C@@H](O[C@H]2O[C@H](C(=O)O)[C@@H](O)[C@H](O)[C@H]2O)CC[C@]2(C)[C@H]3C(=O)C=C4[C@H]5C[C@@](C)(C(=O)O)CC[C@]5(C)CC[C@@]4(C)[C@]3(C)CC[C@@H]12		Active	> 96%	inhibition [7]: Active; inhibition at 40 µM (RAW264.7 [1]): > 70%; Activity (Mus musculus [8]): Active; inhibition (RAW264.7 [9]): Dose-dependent effect; inhibition (RAW264.7 [10]): Dose-dependent effect; inhibition [11]: Active; Activity (Mus musculus [12]): Active; Activity (Mus musculus [13]): Active; inhibition (RAW264.7 [14]): Dose-dependent effect; inhibition [15]: Active
CC1(C)[C@@H](O)CC[C@]2(C)[C@H]3C(=O)C=C4[C@@H]5C[C@@](C)(C(=O)O)CC[C@]5(C)CC[C@@]4(C)[C@]3(C)CC[C@@H]12 [ENOXOLONE]	Active	Active	> 96%	
